Results reported in PMC9989852 (Food and chemical toxicology : an international journal …, 2022).

What was measured:
spleen = experiment: Spleen phenotyping by flow cytometry after 28-day dermal exposure; type: in vivo, B6C3F1 mice; settings: 28 days
Outline: (§1)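 Female B6C3F1 mice (5/group) received 25 μl/ear daily to the dorsal ears in acetone. About 24 h after the last dose, tissues went into RPMI: both auricular dLNs, half spleen and one ear pinna. Single-cell suspensions were acquired on an LSR II, with populations gated per supplemental strategy and FMO gating controls. Results are mean ± SE, n=5, by one-way ANOVA.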

ear pinna = experiment: Skin; type: in vivo, B6C3F1 mice; settings: dermal, 28 days
Outline: as §1

B6C3F1 mice = experiment: Serum chemistries after 28-day dermal exposure; type: in vivo; settings: 5%, 28 days
Outline: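 Female B6C3F1 mice received daily dorsal ear application (25 μl/ear, acetone vehicle). About 24 h after the last dose, blood was taken by cardiac puncture. Serum was separated by centrifugation and stored at −20 °C. ALKP, BUN, glucose and cholesterol were read on a Catalyst DX analyzer. Data are mean ± SE of 4–5 mice, ANOVA with Dunnett's; ALKP was also tested by linear regression (p < 0.05).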

## O=C(O)C(F)(F)C(F)(F)C(F)(F)C(F)(F)C(F)(F)F [PFHxA, perfluorohexanoic acid]
spleen; 2.5%
  spleen MFI of CD86 on B-cells: increase
  spleen NK cell frequency: increase
  spleen frequency of CD11b + Ly6C + cells: significant decrease
spleen; 5%
  spleen MFI of CD86 on B-cells: increase
  spleen frequency of CD11b + Ly6C + cells: significant decrease
Ear pinna; 1.25%
  Ear CD4^+ cell number: 2.40 ± 0.36 × 10^3
  Ear CD4^+ frequency: 3.34 ± 0.09%
  Ear CD8^+ cell number: 3.38 ± 2.57 × 10^2
  Ear CD8^+ frequency: 0.48 ± 0.37%
  Ear CD45^+ cell number: 7.21 ± 1.13 × 10^4
  Ear CD45^+ frequency: 8.51 ± 0.85%
  Ear CD lib- F4/80+ DCs cell number: 5.74 ± 0.72 × 10^2
  Ear CDllb + F4/80+ DCs cell number: 22.30 ± 3.03 × 10^2
  Ear CDllb- F4/80+ DCs frequency: 0.87 ± 0.14%
  Ear CDllb- F4/80-DCs cell number: 1.47 ± 0.24 × 10^3
  Ear CDllb- F4/80-DCs frequency: 2.05 ± 0.05 %
  Ear Dendritic Cells cell number: 4.99 ± 0.68 × 10^3
  Ear Dendritic Cells frequency: 7.09 ± 0.33%
  Ear Eosinophils cell number: 2.77 ± 0.56 × 10^3
  Ear Eosinophils frequency: 3.82 ± 0.34%
  Ear NK cell number: 4.76 ± 0.96 × 10^2
  Ear NK frequency: 0.66 ± 0.07%
  Ear Neutrophils cell number: 1.18 ± 0.22 × 10^2
  Ear Neutrophils frequency: 0.17 ± 0.02%
  Ear Total Cellularity: 0.83 ± 0.09 × 10^6
Ear pinna; 2.5%
  Ear CD4^+ cell number: 5.01 ± 0.60 × 10^3
  Ear CD4^+ frequency: 5.05 ± 0.25 %
  Ear CD8^+ cell number: 1.91 ± 0.23 × 10^2
  Ear CD8^+ frequency: 0.19 ± 0.02%
  Ear CD45^+ cell number: 9.82 ± 0.79 × 10^4
  Ear CD45^+ frequency: 10.91 ± 1.00 %
  Ear CD lib- F4/80+ DCs cell number: 6.58 ± 0.67 × 10^2
  Ear CDllb + F4/80+ DCs cell number: 35.80 ± 2.66 × 10^2
  Ear CDllb- F4/80+ DCs frequency: 0.67 ± 0.05%
  Ear CDllb- F4/80-DCs cell number: 2.82 ± 0.24 × 10^3
  Ear CDllb- F4/80-DCs frequency: 2.89 ± 0.19%
  Ear Dendritic Cells cell number: 9.09 ± 0.72 × 10^3
  Ear Dendritic Cells frequency: 9.30 ± 0.47%
  Ear Eosinophils frequency: 7.59 ± 0.65 %
  Ear NK cell number: 6.45 ± 0.60 × 10^2
  Ear NK frequency: 0.66 ± 0.04%
  Ear Neutrophils cell number: 4.94 ± 1.24 × 10^2
  Ear Neutrophils frequency: 0.51 ± 0.13%
  Ear Total Cellularity: 0.91 ± 0.05 × 10^6
Ear pinna; 5%
  Ear CD4^+ cell number: 6.11 ± 1.17 × 10^3
  Ear CD4^+ frequency: 5.29 ± 0.32 %
  Ear CD8^+ cell number: 2.15 ± 0.46 × 10^2
  Ear CD8^+ frequency: 0.20 ± 0.04%
  Ear CD45^+ cell number: 11.50 ± 2.03 × 10^4
  Ear CD45^+ frequency: 11.22 ± 1.00 %
  Ear CD lib- F4/80+ DCs cell number: 4.22 ± 0.49 × 10^2
  Ear CDllb + F4/80+ DCs cell number: 48.30 ± 7.74 × 10^2
  Ear CDllb- F4/80+ DCs frequency: 0.39 ± 0.03 %
  Ear CDllb- F4/80-DCs cell number: 2.90 ± 0.54 × 10^3
  Ear CDllb- F4/80-DCs frequency: 2.51 ± 0.14%
  Ear Dendritic Cells cell number: 10.10 ± 1.77 × 10^3
  Ear Dendritic Cells frequency: 8.88 ± 0.39%
  Ear Eosinophils cell number: 9.87 ± 1.78 × 10^3
  Ear Eosinophils frequency: 8.60 ± 0.38 %
  Ear NK cell number: 9.94 ± 2.21 × 10^2
  Ear NK frequency: 0.85 ± 0.09 %
  Ear Neutrophils frequency: 1.13 ± 0.23 %
  Ear Total Cellularity: 0.99 ± 0.11 × 10^6
B6C3F1 mice
  serum glucose, increase compared to vehicle control: 27%
